Assay results published in ChEMBL document CHEMBL1132202, “2-Amino-3-substituted-6-[(E)-1-phenyl-2-(N-methylcarbamoyl)vinyl]imid azo[1,2-a]pyridines as a novel class of inhibitors of human rhinovirus: stereospecific synthesis and antiviral activity” (J Med Chem, 1999).
In brackets after ≈: the same amount, converted by molar mass.

What was measured:
[1] = Ratio of TC50 value to the IC50 value measured on rhinovirus-14 by using CPE/XTT assay.; assay type: functional
In short: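 Cytopathic-effect assay run per an earlier method, except that surviving host cells were quantified by XTT reduction instead of crystal violet staining. General cellular toxicity was taken as TC50, and the ratio was TC50 divided by IC50. No-drug controls received 0.1% DMSO.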

[2] = Compound was measured for inhibition on Human Rhinovirus-14 by using PRA assay (Antiviral activity); assay type: functional, Human rhinovirus sp.
In short: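 H-HeLa cells grown in 60-mm dishes at 37 °C in MEM with 10% newborn calf serum and 1% nonessential amino acids. Overlay contained varied compound concentrations. Incubated 35 °C for 48 h, fixed with 10% formalin, stained with 0.5% crystal violet, plaques counted. Duplicate wells averaged vs DMSO controls. IC50 (50% plaque inhibition) by Reed-Muench from linear region of the curve.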

[3] = Compound was evaluated for cellular toxicity in on Human Rhinovirus-14 by using CPE/XTT assay (cytopathic effect assay); conditions: human rhinovirus sp.; read-out: TC50 (the source's name)
In short: (§1)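 CPE assay run per an earlier protocol, except that surviving host cells were quantified with XTT as substrate rather than crystal violet staining. The same assay gave the cellular toxicity TC50. Control samples without drug received 0.1% DMSO.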

[4] = Compound was measured for inhibition on Human Rhinovirus-14 by using CPE/XTT assay (Antiviral activity); assay type: functional, Human rhinovirus sp.; in short: as §1

| Compound | TC50/IC50 [1] | IC50 [2] [µg/mL] | CC50 [3] [µg/mL] | IC50 [4] [µg/mL] |
| --- | --- | --- | --- | --- |
| CNC(=O)/C=C(\c1ccccc1)c1ccc2nc(N)c(-c3ccc(F)cc3C(F)(F)F)n2c1 | >21 | 0.44 (≈ 0.968 µM) | > 10 | 0.48 (≈ 1.06 µM) |
| CNC(=O)/C=C(\c1ccccc1)c1ccc2nc(N)c(-c3cc(F)ccc3F)n2c1 | 30 | 0.18 (≈ 0.445 µM) | 4.87 (≈ 12 µM) | 0.16 (≈ 0.396 µM) |
| CNC(=O)/C=C(\c1ccccc1)c1ccc2nc(N)c(S(=O)(=O)C(C)C)n2c1 |  | 0.64 (≈ 1.61 µM) |  |  |
| CNC(=O)/C=C(\c1ccccc1)c1ccc2nc(N)c(SC(C)C)n2c1 | 48 | 0.17 (≈ 0.464 µM) | 10 (≈ 27.3 µM) | 0.21 (≈ 0.573 µM) |
| CNC(=O)/C=C(\c1ccccc1)c1ccc2nc(N)cn2c1 |  | > 10 |  |  |
| CNC(=O)/C=C(\c1ccccc1)c1ccc2nc(N)c(I)n2c1 |  | > 3.2 |  |  |
| CNC(=O)/C=C(\c1ccccc1)c1ccc2nc(N)c(-c3ccc(F)c(F)c3F)n2c1 | 33 | 0.17 (≈ 0.402 µM) | 6.98 (≈ 16.5 µM) | 0.21 (≈ 0.497 µM) |
| CNC(=O)/C=C(\c1ccccc1)c1ccc2nc(N)c(-c3ccccc3)n2c1 | 17 | 0.27 (≈ 0.733 µM) | 5.03 (≈ 13.7 µM) | 0.3 (≈ 0.814 µM) |
